Compound activity (PubChem BioAssay)
M18AAP inhibitor = blocks P. falciparum M18 aspartyl aminopeptidase; recombinant PfM18AAP, H-Glu-NHMec fluorogenic cleavage; inhibition, % at 7.35 µM; 1.2% of 290,000 active; AID 1822;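 active means inhibition above the campaign mean inhibition over all tested compounds plus 3 SD, cut at about 28% in these data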;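 further: 0% = plate median of test compound wells and 100% = 2 mM ZnCl2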
Hep lipid drop = modulators of hepatic lipid droplet formation. AML12 mouse hepatocytes, oleate lipid droplets, BODIPY imaging. inhibition, % at 6.5 µM. 0.4% of 240,000 active. AID 1656;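 active means lipid droplet intensity inhibited by at least 50%, with more than 500 cells counted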
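Assay system: AML12 hepatocytes (mouse) / Also added: 100 µM oleic acid challenge / Times: overnight treatment with compound plus oleate / Detection: high-content imaging of BODIPY-stained droplets and DAPI nuclei / Evaluation: % inhibition of lipid droplet signal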
NRP1-CendR mod = alters CendR peptide binding to human NRP-1. O14786. FAM-RPARPAR peptide binding to NRP-1, fluorescence polarization. inhibition, % at 25 µM. 0.85% of 360,000 active. AID 602438;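 active means inhibition or corrected inhibition above about 18%, plus a signal ratio from 0.5 to 1.5, limit read from the data, passing the limit was not always enough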
Arrestin-AP2 inh = blocks beta-arrestin peptide binding to AP2 adaptin; FITC-arrestin peptide / GST-AP2 beads, flow cytometry; AP2 beta2 appendage carries R879A mutation; inhibition, % at 10 µM; 0.31% of 340,000 active; AID 504490;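 active means inhibition above a set limit, near 3 SD of compounds lacking own fluorescence, cut at about 54% in these data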;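 further: plate controls were DMSO wells for no effect and 5 µM unlabelled arrestin peptide for full effect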
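Assay system: GST-AP2 R879A bound to glutathione beads, E. coli-expressed; Medium: PBS with 0.05% Tween 20 and 0.1% BSA; Also added: fluorescein-tagged arrestin peptide at 50 nM final; Timing: 12 min plus 1 h, RT; Measured by: flow cytometry, FL1 (488/535 nm); Evaluation: percent drop in bead-associated FITC signal.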
sPLA2-III inh = Inhibits HGIII-sPLA2 liposome hydrolysis, primary screen; Q9NZ20; QFRET BODIPY PC-A2 liposome hydrolysis, fluorescence; inhibition, % at 12.2 µM; 0.56% of 370,000 active;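 active means inhibition above mean plus 3 SD of compounds lying within the high and low control bounds, cut at about 19% in these data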;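 further: 0% = median of test compound wells and 100% = no enzyme DMSO wells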
Target sequence (Q9NZ20 whole entry, looked up): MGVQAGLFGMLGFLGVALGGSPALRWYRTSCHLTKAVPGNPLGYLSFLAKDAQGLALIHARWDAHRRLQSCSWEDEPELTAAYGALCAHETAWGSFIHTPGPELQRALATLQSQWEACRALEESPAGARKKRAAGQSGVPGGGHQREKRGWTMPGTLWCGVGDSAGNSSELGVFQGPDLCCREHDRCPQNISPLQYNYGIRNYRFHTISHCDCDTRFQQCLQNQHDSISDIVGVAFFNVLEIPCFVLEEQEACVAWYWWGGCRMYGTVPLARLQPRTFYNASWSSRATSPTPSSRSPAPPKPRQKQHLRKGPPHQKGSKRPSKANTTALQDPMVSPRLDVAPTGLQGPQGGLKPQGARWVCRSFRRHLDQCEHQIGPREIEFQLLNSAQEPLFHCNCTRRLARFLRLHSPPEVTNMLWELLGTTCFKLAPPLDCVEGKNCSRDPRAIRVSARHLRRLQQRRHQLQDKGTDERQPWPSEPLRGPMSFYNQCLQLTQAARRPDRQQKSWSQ
m5-HT2A agonist = activates the mouse 5-HT2A serotonin receptor | P35363 | CHO-K1 mHTR2A beta-arrestin complementation, luminescence; percent of 30 µM serotonin response | activation, % at 7.6 µM | 0.66% of 360,000 active;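 active means activation above a run cutoff, the mean activation of all tested compounds plus 3 SD, cut at about 14% in these data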;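 further: 0% = plate median of compound wells and 100% = 30 µM serotonin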
Hep lipid conf = hepatic lipid droplet formation inhibition, confirmed; shares compounds with Hep lipid drop; AML12 mouse hepatocytes, BODIPY lipid droplet imaging; droplets induced with 100 µM oleic acid; inhibition, % at 5.2 µM; 65% of 870 active; AID 463183;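 active means inhibition of lipid droplet metric at least 50%, with more than 300 cells in each of four replicates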;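 further: plate controls were DMSO with oleic acid for no effect and 5 µM Triacsin-C for full effect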
AML12 tox img = toxic to AML12 mouse hepatocytes in counter-screen; shares compounds with Hep lipid drop; DAPI nuclear morphology cytotoxicity imaging; stronger effect = higher value; cells fed 100 µM oleate overnight; z-score at 5 µM; 3% of 870 active; in the data active means z-score above about 6.3;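 further: compound exposure lasted overnight at 37 °C before fixation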
AML12 tox ATP = confirmation of cytotoxicity in AML12 mouse hepatocytes | shares compounds with Hep lipid drop | AML12 mouse hepatocyte viability, ATP luminescence; cells loaded with 100 µM oleic acid | cytotoxicity, % at 50 µM | 530 tested, under 10 active | AID 463219;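 active means cytotoxicity above 50% in each of four replicates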;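 further: compound exposure lasted overnight at 37 °C before the ATP read; 0% = DMSO-treated cells and 100% = wells with no cells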
Numbers without * were called inactive; x = no result given. In the library only some 3.3% were active in any assay of this set; here they are far more common.

SMILES	M18AAP inhibitor	Hep lipid drop	NRP1-CendR mod	Arrestin-AP2 inh	sPLA2-III inh	m5-HT2A agonist	Hep lipid conf	AML12 tox img	AML12 tox ATP
CCOC(=O)c1cc(-c2ccc(F)cc2)n(CC(=O)NC(C)CC)c1C (stereo not given)	-11	70*	8	5	-8	-3	66*	-0.52	13
COc1ccc(CCNC(=O)c2cc(-c3ccccc3)c(N3CCOCC3)s2)c(OC)c1OC	0	96*	10	-8	-5	1	107*	0.029	-6
O=C(Cn1cnc2ccccc2c1=O)N1CCCCC1	x	x	x	x	7	x	x	x	x
Cc1ccc(NC(=O)CSc2nnc(C)c(=O)n2N)cc1Cl	8	63*	-6	16	10	5	97*	-0.51	12
O=C(NNC(=S)Nc1ccccc1)c1ccncc1	7	x	-1	2	7	8	x	x	x
COc1ccc2cc(/C=N/NC(=O)CN(c3ccccc3OC)S(=O)(=O)c3ccccc3)c(Cl)nc2c1	x	x	x	x	-2	x	x	x	x
CCOc1ccc(CCNC(=O)CSc2cc(=O)n(C)c3cc(Cl)ccc23)cc1OCC	0	78*	9	19	8	1	78*	-0.28	-1
Cc1ccc(NC(=O)Cc2ccc3c(c2)CCCC3)cc1C	-4	53*	7	0	-8	1	64*	0.49	9
O=c1cc(-c2ccccc2Cl)oc2cc(O)cc(O)c12	-6	1	-8	3	-7	-5	x	x	x
CC(=O)OC[C@@H]1CN(Cc2ccccc2)C[C@H](n2cnc3c(NCC(C)C)ncnc32)O1	x	x	-9	x	-5	-2	x	x	x
COc1cccc(N=CC=C2OC(C)(C)C(C)(C)O2)c1	-1	66*	4	0	-2	1	12	-0.37	x
Cc1cc2c(cc1S(=O)(=O)Nc1c(C)cccc1C)n(C)c(=O)c(=O)n2C	4	71*	8	-6	13	-1	92*	-0.12	8
COC(=O)C1=C(CS(=O)(=O)c2ccc(OC)c(OC)c2)NC(=O)NC1c1ccc(O)c(OC)c1 (stereo not given)	3	8	5	-8	0	-5	x	x	x
Cc1ccc(-c2cc(C(=O)NN=Cc3sccc3C)[nH]n2)cc1C	x	x	x	x	-14	x	x	x	x
CCOc1ccc(CCNC(=O)CN2C(=O)NC3(CCCC3)C2=O)cc1OCC	-2	83*	1	11	3	-3	109*	0.32	11
C[C@@H]1CN([C@H](C)CO)C(=O)CCCn2nncc2CO[C@H]1CN(C)S(=O)(=O)c1ccccc1F	x	x	-1	x	2	1	x	x	x
COc1cccc(-c2nc(NCc3ccccc3)c3ccccc3n2)c1O	3	69*	14	-12	-5	-2	55*	-0.68	-5
CCOC(=O)c1ccc(NC(=O)CSc2nc3c(c(=O)n2CC)SC(C)C3)cc1 (stereo not given)	-3	52*	2	-5	0	1	79*	-0.85	12
O=S1(=O)N=C(Oc2cccc3ccccc23)c2ccccc21	8	66*	-8	2	0	-3	23	-0.32	x
COc1cc(/C=N/Nc2ncc(C(F)(F)F)cc2Cl)cc(OC)c1OC	1	-6	-17	14	0	-4	x	x	x
O=c1[nH]c(-c2ccccc2)cn1C1CCN(Cc2ccc(-c3nc4ccc(Br)cc4nc3-c3ccccc3)cc2)CC1	x	x	x	x	7	x	x	x	x
Fc1ccc(-c2cnn3c(-c4cccs4)ccnc23)cc1	-18	63*	-42	5	9	1	79*	-0.16	x
O=C(/C=C/c1ccccc1)NC1CC2CCC1C2 (stereo not given)	4	2	4	45	11	-3	x	x	x
C=CCNC(=S)Nc1cc(S(=O)(=O)N2CCOCC2)ccc1-n1cncn1	-6	119*	-6	8	12	2	-7	-0.26	x
C[C@@H]1CN([C@H](C)CO)C(=O)c2cccc(NC(=O)c3ccncc3)c2O[C@@H]1CN(C)Cc1ccc(C(=O)O)cc1	x	x	-2	0	4	3	x	x	x
SMILES	M18AAP inhibitor	Hep lipid drop	NRP1-CendR mod	Arrestin-AP2 inh	sPLA2-III inh	m5-HT2A agonist	Hep lipid conf	AML12 tox img	AML12 tox ATP
CCc1nnc(NC(=O)CCC(=O)N2CCCC2)s1	-1	x	-4	3	6	1	x	x	x
CCCSC1=C(C#N)C(c2cccs2)C(C(=O)Nc2ccccc2)=C(C)N1 (stereo not given)	3	54*	0	11	-16	4	93*	-0.17	-2
CN(C)C(CNC(=O)c1cccc(S(=O)(=O)N2CCN(c3ccc(F)cc3)CC2)c1)c1ccccc1 (stereo not given)	x	x	1	8	-14	-12	x	x	x
O=C(O)c1cccc(C(=O)O)c1	1	-2	6	15	1	0	x	x	x
FC(F)Oc1ccc(-c2csc(NNC3=NCCCCC3)n2)cc1	13	95*	-2	4	1	0	115*	0.88	25
CN1C(=O)[C@H]2[C@@H](C3CC3)N3C(=O)CN(Cc4ccccn4)C(=O)[C@@]3(Cc3ccccc3)[C@H]2C1=O	4	60*	-6	-2	7	3	6	-0.62	x
COc1ccc(-c2noc(CCC(=O)NCc3cc(Br)ccc3OC)n2)cc1	1	-16	-9	-7	-11	6	x	x	x
CN(C)C(=O)N1CCN(C(=O)[C@H]2O[C@@H](n3ccc(N)nc3=O)[C@H](O)[C@@H]2O)CC1	x	x	x	x	-1	x	x	x	x
COc1ccc(C2c3sc(=O)[nH]c3SC3C(=O)N(c4ccccc4)C(=O)C32)cc1 (stereo not given)	22	-1	-10	3	-19	2	x	x	x
COc1ccc(-n2c(SCC(=O)Nc3ccc(Br)cc3)nc(O)cc2=O)cc1	0	-1	0	-4	-14	-1	x	x	x
COc1ccc(-c2csc(NC(=O)c3c(C)noc3C)n2)cc1OC	x	x	13	x	-2	3	x	x	x
CCOc1ccccc1N=Nc1c(C)[nH]n(-c2ccccc2)c1=O	-3	76*	2	24	x	3	13	0.31	x
O=C1C(NS(=O)(=O)c2cccs2)=C(N2CCN(c3cccc(Cl)c3)CC2)C(=O)c2ccccc21	2	61*	40*	1	13	-4	112*	0.38	18
CCCOC(=O)c1ccc(NC(=O)c2ccc(Br)o2)cc1	1	74*	-13	9	-7	-3	82*	-0.94	6
